Results taken from ChEMBL document CHEMBL1143573, “Synthesis and structure-activity relationships of a new model of arylpiperazines. 8. Computational simulation of ligand-receptor interaction of 5-HT(1A)R agonists with selectivity over alpha1-adrenoceptors” (J Med Chem, 2005).

Tests used:
[1] = biological target: T1, Adrenergic receptor alpha-1 (Rattus norvegicus, UniProt P15823+P23944+P43140); experiment: In vitro inhibition of [3H]prazosin binding to Alpha-1 adrenergic receptor in rat cerebral cortex membranes; type: cell membranes, Membrane
T1 sequence (P15823 whole entry): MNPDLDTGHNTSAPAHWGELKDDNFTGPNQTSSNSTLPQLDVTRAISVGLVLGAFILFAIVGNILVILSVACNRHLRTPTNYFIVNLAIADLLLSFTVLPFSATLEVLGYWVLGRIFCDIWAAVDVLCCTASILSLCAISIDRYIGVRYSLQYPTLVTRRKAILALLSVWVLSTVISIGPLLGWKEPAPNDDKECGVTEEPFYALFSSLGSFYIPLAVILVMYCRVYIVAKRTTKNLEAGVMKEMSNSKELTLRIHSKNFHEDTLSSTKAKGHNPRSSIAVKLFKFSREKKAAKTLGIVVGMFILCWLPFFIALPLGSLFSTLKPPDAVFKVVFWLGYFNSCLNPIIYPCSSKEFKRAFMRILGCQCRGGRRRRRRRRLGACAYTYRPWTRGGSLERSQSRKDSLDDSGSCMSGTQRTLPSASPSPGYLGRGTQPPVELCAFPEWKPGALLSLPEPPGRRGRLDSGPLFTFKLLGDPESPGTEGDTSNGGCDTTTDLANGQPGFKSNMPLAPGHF
T1 sequence (P23944 whole entry): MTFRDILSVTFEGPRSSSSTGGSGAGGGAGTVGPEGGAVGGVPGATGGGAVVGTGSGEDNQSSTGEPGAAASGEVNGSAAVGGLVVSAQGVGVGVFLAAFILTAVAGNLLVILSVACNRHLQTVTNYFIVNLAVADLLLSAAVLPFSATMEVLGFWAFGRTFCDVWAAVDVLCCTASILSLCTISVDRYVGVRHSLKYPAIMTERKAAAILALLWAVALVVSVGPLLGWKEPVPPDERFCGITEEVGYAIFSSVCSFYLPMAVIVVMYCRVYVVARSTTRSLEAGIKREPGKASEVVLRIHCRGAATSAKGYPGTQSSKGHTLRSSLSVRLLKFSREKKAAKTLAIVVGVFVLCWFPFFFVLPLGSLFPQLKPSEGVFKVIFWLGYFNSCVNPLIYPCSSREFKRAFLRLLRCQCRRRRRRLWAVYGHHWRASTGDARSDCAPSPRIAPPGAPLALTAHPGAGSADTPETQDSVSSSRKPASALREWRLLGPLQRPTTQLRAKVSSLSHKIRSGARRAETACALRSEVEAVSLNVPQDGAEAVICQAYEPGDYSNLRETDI
T1 sequence (P43140 whole entry): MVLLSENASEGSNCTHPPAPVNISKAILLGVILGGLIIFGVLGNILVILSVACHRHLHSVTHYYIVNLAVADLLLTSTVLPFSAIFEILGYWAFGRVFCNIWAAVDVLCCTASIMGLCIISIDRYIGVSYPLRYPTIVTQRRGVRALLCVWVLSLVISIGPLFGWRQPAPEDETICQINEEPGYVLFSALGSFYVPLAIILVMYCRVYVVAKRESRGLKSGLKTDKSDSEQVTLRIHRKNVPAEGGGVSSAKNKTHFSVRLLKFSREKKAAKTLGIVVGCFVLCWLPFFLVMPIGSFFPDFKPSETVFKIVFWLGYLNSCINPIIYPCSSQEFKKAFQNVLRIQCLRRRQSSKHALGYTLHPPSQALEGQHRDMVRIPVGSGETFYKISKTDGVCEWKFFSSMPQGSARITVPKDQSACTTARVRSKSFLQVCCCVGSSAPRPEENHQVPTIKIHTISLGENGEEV
How it was run: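 Rat cerebral cortex membranes (about 250 µg protein) in 50 mM Tris-HCl with 10 mM MgCl2, pH 7.4. Incubated 30 min at 25 °C with 0.2 nM [3H]prazosin and six competitor concentrations. Nonspecific binding with 10 µM phentolamine. Compounds screened at 10^-6 M, curves run if displacement exceeded 55%. Triplicates, 2-4 experiments; Ki by Cheng-Prusoff.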

[2] = biological target: T2, 5-hydroxytryptamine receptor 1A (Rattus norvegicus, UniProt P19327); experiment: In vitro inhibition of [3H]8-OH-DPAT binding to 5-hydroxytryptamine 1A receptor in rat cerebral cortex membranes; type: cell membranes, Membrane
T2 sequence (P19327 whole entry): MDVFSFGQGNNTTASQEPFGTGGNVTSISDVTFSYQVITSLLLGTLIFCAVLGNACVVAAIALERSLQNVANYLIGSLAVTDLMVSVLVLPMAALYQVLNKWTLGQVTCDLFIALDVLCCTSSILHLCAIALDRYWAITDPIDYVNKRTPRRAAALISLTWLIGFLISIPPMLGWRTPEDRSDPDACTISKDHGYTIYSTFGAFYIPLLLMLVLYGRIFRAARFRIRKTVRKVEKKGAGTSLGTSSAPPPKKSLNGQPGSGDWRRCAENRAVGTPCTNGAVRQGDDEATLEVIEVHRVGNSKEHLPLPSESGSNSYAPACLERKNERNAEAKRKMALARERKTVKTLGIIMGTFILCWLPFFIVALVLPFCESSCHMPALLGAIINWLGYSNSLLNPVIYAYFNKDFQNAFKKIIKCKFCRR
How it was run: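 Rat cerebral cortex membranes (about 1 mg protein) incubated 15 min at 37 °C with 0.6 nM [3H]-8-OH-DPAT in 50 mM Tris-HCl, pH 7.4, containing 10 nM clonidine and 30 nM prazosin. Nonspecific binding with 10 µM 5-HT. Compounds screened at 10^-6 M; curves run if displacement exceeded 55%. Filtration, scintillation counting, triplicates, 2-4 experiments; Ki by Cheng-Prusoff.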

D(2) dopamine receptor = D(2) dopamine receptor (Rattus norvegicus, UniProt P61169); experiment: In vitro inhibition of [3H]-raclopride binding to Dopamine receptor D2 in rat striatum membranes; type: cell membranes, Membrane
How it was run: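 Male Sprague-Dawley rat striatum membranes (125-150 µg protein) incubated 60 min at 25 °C with 0.8 nM [3H]raclopride and six competitor concentrations. Nonspecific binding with 1 µM (+)-butaclamol. GF/B filtration, scintillation counting, triplicates. Ki by Cheng-Prusoff.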

[3] = biological target: 5-hydroxytryptamine receptor 7 (Rattus norvegicus, UniProt P32305); experiment: In vitro inhibition of [3H]5-CT binding to 5-hydroxytryptamine 7 receptor in rat hypothalamus membranes; type: cell membranes, Membrane
How it was run: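 Rat hypothalamus membranes were incubated 120 min at 23 °C with 0.5 nM [3H]-5-CT. Nonspecific binding with 10 µM 5-HT. Filtration and scintillation counting, triplicates, 2-4 experiments. Ki from curve fit by Cheng-Prusoff.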

[4] = biological target: 5-hydroxytryptamine receptor 4 (Rattus norvegicus, UniProt Q62758); experiment: In vitro inhibition of [3H]GR-113808 binding to 5-hydroxytryptamine 4 receptor of rat striatum membranes; type: cell membranes, Membrane
How it was run: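 Membranes from rat striatum were incubated 30 min at 37 °C with 0.1 nM [3H]GR113808 in 50 mM HEPES, pH 7.4. Nonspecific binding with 30 µM 5-HT. Bound radioactivity counted after GF/B filtration, triplicates. Ki from iterative curve fit via Cheng-Prusoff.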

[5] = biological target: T3, 5-hydroxytryptamine receptor 3A (Rattus norvegicus, UniProt P35563); experiment: In vitro inhibition of [3H]LY-278584 binding to 5-hydroxytryptamine 3 receptor in rat cerebral cortex membranes; type: cell membranes, Membrane
T3 sequence (P35563 whole entry): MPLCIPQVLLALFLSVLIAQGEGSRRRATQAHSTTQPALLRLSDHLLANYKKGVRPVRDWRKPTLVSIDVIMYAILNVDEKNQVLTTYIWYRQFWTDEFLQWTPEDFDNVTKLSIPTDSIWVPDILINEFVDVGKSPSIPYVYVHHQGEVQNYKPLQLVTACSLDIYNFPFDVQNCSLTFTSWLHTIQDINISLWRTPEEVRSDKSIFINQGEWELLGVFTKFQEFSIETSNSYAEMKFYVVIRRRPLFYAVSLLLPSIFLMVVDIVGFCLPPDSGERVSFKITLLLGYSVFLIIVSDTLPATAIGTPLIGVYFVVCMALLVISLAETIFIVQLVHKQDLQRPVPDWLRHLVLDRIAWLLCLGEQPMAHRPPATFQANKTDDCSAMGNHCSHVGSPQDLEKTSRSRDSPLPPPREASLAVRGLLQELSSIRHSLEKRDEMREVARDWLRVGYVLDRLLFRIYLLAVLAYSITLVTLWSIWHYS
How it was run: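 Sucrose-prepared rat cerebral cortex membranes were incubated 30 min at 25 °C with 0.7 nM [3H]LY278584. Nonspecific binding with 10 µM 5-HT. Filtration and scintillation counting, triplicates; Ki by Cheng-Prusoff.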

[6] = biological target: GABA-A receptor; anion channel; experiment: In vitro inhibition of [3H]flunitrazepam binding to Benzodiazepine receptor of rat cerebral cortex membranes; type: cell membranes, Membrane
How it was run: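 Rat brain membranes (about 100 µg protein) in 25 mM potassium phosphate, pH 7.4, incubated 90 min at 0-4 °C with 0.25 nM [3H]flunitrazepam. Nonspecific binding with 2 µM diazepam. Filtration, scintillation counting, triplicates; Ki by Cheng-Prusoff.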

[7] = biological target: 5-hydroxytryptamine receptor 2A (Rattus norvegicus, UniProt P14842); experiment: In vitro inhibition of [3H]ketanserin binding to 5-hydroxytryptamine 2A receptor in rat cerebral frontal cortex membranes; type: cell membranes, Membrane
How it was run: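 Rat frontal cortex membranes were incubated 15 min at 37 °C with 0.4 nM [3H]ketanserin. Nonspecific binding with 1 µM cinanserin. Filtration, scintillation counting, triplicates; Ki by Cheng-Prusoff.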

[8] = biological target: Sodium-dependent serotonin transporter (Rattus norvegicus, UniProt P31652); experiment: In vitro inhibition of [3H]paroxetine binding to 5-hydroxytryptamine transporter in rat cerebral cortex membranes; type: cell membranes, Membrane
How it was run: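 Rat cortical membranes (about 120 µg protein) incubated 60 min at 25 °C with 0.2 nM [3H]paroxetine. Buffer is Tris-HCl with 20 mM NaCl and 5 mM KCl, pH 7.4. Nonspecific binding with 10 µM fluoxetine. Filtration, scintillation counting, triplicates; Ki by Cheng-Prusoff.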

[9] = biological target: T4, 5-hydroxytryptamine receptor 1A (Homo sapiens) (UniProt P08908); experiment: (§1) Inhibition of forskolin-induced increase in cAMP in human 5-hydroxytryptamine 1A receptor expressed HeLa cells; type: functional, cell-based
T4 sequence (whole entry): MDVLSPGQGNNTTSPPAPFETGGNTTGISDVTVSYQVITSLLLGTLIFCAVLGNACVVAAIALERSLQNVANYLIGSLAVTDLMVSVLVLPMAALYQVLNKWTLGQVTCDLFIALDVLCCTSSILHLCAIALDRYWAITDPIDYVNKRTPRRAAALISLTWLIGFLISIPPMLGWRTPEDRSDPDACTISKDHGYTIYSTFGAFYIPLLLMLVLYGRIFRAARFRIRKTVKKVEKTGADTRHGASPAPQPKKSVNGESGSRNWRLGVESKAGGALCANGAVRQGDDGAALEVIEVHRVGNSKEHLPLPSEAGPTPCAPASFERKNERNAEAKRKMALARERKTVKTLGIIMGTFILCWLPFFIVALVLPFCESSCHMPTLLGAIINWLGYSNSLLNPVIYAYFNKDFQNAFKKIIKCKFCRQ
How it was run: (§2)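 HeLa cells stably expressing human 5-HT1A (HA 6) were plated 48 h ahead. Cells treated 10 min at 37 °C, 5% CO2, with 0.5 mM IBMX, 10 µM forskolin and compound (10-9-10-5 M), then lysed in 65% ethanol. cAMP measured by [3H] radioimmunoassay, expressed as % of forskolin-stimulated adenylate cyclase activity. Duplicate experiments, four wells per concentration; EC50 by curve fit.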

[10] = biological target: T5, 5-hydroxytryptamine receptor 1A (Homo sapiens, UniProt P08908); experiment: as §1; type: functional, cell-based; how it was run: as §2
T5 sequence (P08908 whole entry): T4 sequence (whole entry)

5-hydroxytryptamine receptor 4, sequence (Q62758 whole entry): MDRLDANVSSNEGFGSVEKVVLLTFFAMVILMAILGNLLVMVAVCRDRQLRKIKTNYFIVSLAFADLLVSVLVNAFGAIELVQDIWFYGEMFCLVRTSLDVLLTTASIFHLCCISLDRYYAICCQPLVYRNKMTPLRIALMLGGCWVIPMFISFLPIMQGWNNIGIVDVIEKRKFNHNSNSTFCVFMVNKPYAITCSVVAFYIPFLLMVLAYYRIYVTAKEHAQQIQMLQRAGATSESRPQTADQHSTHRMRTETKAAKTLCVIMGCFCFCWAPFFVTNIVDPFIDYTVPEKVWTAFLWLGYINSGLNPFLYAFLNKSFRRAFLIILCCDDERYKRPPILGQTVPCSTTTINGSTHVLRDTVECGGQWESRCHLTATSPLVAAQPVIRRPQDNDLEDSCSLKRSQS
5-hydroxytryptamine receptor 7, sequence (P32305 whole entry): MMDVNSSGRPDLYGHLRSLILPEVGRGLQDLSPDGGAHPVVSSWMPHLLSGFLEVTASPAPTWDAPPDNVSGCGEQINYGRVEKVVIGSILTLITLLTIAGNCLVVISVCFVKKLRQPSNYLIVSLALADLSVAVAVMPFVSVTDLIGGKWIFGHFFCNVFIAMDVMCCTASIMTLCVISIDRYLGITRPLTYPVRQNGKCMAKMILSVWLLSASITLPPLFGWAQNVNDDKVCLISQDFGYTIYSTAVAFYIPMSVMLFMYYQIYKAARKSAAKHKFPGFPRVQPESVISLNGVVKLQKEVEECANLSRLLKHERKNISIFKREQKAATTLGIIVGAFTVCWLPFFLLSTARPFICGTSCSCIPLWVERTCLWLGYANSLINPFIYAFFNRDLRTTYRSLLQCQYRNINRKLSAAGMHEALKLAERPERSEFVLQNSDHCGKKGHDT
5-hydroxytryptamine receptor 2A, sequence (P14842 whole entry): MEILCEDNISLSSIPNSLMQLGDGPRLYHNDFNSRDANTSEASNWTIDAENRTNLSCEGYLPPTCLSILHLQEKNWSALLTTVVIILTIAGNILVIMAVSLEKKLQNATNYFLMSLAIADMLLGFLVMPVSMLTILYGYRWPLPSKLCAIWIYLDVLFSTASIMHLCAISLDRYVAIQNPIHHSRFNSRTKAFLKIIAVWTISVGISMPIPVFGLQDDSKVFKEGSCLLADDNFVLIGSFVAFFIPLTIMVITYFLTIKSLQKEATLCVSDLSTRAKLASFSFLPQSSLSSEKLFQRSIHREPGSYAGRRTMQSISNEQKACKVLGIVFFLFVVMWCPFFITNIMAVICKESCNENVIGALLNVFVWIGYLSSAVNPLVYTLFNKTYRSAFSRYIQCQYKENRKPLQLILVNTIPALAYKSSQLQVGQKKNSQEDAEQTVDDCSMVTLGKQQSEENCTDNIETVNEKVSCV
Sodium-dependent serotonin transporter, sequence (P31652 whole entry): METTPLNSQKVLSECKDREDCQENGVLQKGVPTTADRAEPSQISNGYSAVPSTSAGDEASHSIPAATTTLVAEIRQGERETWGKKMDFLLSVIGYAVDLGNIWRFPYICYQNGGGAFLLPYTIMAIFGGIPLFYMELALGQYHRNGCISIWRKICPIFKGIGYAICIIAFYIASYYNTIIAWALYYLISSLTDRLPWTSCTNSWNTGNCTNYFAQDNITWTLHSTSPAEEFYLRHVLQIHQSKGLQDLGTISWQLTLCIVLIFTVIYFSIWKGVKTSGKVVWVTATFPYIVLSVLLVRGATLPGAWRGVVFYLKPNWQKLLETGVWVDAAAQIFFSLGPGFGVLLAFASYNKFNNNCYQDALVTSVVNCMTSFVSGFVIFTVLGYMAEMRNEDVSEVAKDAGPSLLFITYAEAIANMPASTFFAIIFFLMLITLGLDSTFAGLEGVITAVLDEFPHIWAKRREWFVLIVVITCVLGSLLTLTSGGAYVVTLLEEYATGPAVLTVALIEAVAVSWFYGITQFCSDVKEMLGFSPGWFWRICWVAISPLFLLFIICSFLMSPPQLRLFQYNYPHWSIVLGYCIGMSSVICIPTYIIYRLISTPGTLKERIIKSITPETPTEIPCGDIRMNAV
D(2) dopamine receptor, sequence (P61169 whole entry): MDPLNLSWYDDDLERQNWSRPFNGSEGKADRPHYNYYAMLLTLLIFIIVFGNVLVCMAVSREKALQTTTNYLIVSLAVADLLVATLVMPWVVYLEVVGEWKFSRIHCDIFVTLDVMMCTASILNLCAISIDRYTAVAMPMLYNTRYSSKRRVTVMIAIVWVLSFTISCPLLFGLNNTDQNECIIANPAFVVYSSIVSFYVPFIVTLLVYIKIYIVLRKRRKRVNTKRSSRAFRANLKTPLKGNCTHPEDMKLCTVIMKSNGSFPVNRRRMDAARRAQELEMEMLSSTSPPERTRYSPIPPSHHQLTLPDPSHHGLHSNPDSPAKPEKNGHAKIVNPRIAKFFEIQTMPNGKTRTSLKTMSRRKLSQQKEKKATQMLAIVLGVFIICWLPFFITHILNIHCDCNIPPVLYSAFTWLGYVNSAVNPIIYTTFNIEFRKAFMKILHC

## C[C@H]1CN(c2cccc3ccccc23)CCN1CN1CC(=O)N2CCC[C@H]2C1=O
[1]
  Ki: > 1000 nM

## C[C@H]1CN(c2cccc3ccccc23)CCN1CCCCN1CC(=O)N2CCC[C@H]2C1=O
[1]
  Ki: 34.4 nM

## O=C1C2CCCCN2C(=O)N1CN1CCN(c2cccc3c2OCCO3)CC1 (configuration not stated)
[1]
  Ki: > 1000 nM

## O=C1[C@@H]2CCCN2C(=O)CN1CN1CCN(c2cccc3c2CC=COO3)CC1
[2]
  Ki: 12.3 nM
[1]
  Ki: > 1000 nM

## O=C1C2CCCN2C(=O)N1CCCCN1CCN(c2cccc3[nH]cnc23)CC1 (configuration not stated)
[1]
  Ki: 19.4 nM

## O=C1C2CCCCN2C(=O)N1CN1CCN(c2cccc3ccccc23)CC1 (configuration not stated)
[1]
  Ki: > 1000 nM

## C[C@@H]1CN(c2cccc3ccccc23)CCN1CN1CC(=O)N2CCC[C@H]2C1=O
[1]
  Ki: > 1000 nM

## O=C1C2CCCN2C(=O)N1CN1CCN(c2cccc3ccccc23)CC1 (configuration not stated)
[1]
  Ki: > 1000 nM

## O=C1C2CCCN2C(=O)N1CN1CCN(c2cccc3[nH]cnc23)CC1 (configuration not stated)
[1]
  Ki: > 10000 nM

## CCS(=O)(=O)Nc1cccc(N2CCN(CCCCN3C(=O)C4CCCN4C3=O)CC2)c1 (configuration not stated)
[1]
  Ki: > 1000 nM

## O=C1[C@@H]2CCCN2C(=O)CN1CN1CCN(c2cccc3ccccc23)CC1
D(2) dopamine receptor
  Ki: 192 nM
[3]
  Ki: 101 nM
[4]
  Ki: > 10 µM
[5]
  Ki: 8.9 nM
[2]
  Ki: 4.1 nM
[6]
  Ki: > 10 µM
[7]
  Ki: 13.5 nM
[8]
  Ki: 976 nM
[1]
  Ki: > 1000 nM
[9]
  Maximal effect: 90.3%
[10]
  EC50: 150 nM

## C[C@@H]1CN(c2cccc3ccccc23)CCN1CCCCN1CC(=O)N2CCC[C@@H]2C1=O
[1]
  Ki: 20.1 nM

## C[C@H]1CN(c2cccc3ccccc23)CCN1CN1CC(=O)N2CCC[C@@H]2C1=O
[1]
  Ki: > 1000 nM

## O=C1C2CCCN2C(=O)CN1CCCCN1CCN(c2cccc3ccccc23)CC1 (configuration not stated)
[1]
  Ki: 8 nM

## O=C1C2CCCN2C(=O)CN1CN1CCN(c2cccc3c2CC=COO3)CC1 (configuration not stated)
[2]
  Ki: 11.6 nM
[1]
  Ki: > 1000 nM

## O=C1C2CCCN2C(=O)CN1CN1CCN(c2cccc3ccccc23)CC1 (configuration not stated)
[2]
  Ki: 6.7 nM
[1]
  Ki: > 1000 nM

## C[C@@H]1CN(c2cccc3ccccc23)CCN1CN1CC(=O)N2CCC[C@@H]2C1=O
[1]
  Ki: > 1000 nM

## O=C1[C@H]2CCCN2C(=O)CN1CN1CCN(c2cccc3ccccc23)CC1
[2]
  Ki: 4.6 nM
[1]
  Ki: > 1000 nM
